Experimental data taken from ChEMBL document CHEMBL3576866, “Discovery of a Cyclic Boronic Acid β-Lactamase Inhibitor (RPX7009) with Utility vs Class A Serine Carbapenemases” (J Med Chem, 2015).

Key:
[1] = target: Beta-lactamase (Enterobacter cloacae) (UniProt P05364); assay: Inhibition of Enterobacter cloacae ECL1061 AmpC assessed as cefepime MIC at 4 ug/ml by broth microdilution method
Klebsiella oxytoca [2] = assay: Inhibition of Klebsiella oxytoca KX1017 SHV-30 assessed as meropenem MIC at 4 ug/ml by broth microdilution method
Klebsiella pneumoniae [3] = assay: Inhibition of Klebsiella pneumoniae KP1008 KPC-2 assessed as ertapenem MIC at 4 ug/ml by broth microdilution method
Procedure, shortened: (§1)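 CLSI broth microdilution (M07-A9, 2012) MIC of the carbapenem against clinical serine carbapenemase-producing strain, tested alone and with the inhibitor held at a fixed 4 μg/mL.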

Plasminogen = Plasminogen (Homo sapiens, UniProt P00747); assay: Inhibition of plasmin (unknown origin) using H-D-VLK-pNA as substrate preincubated for 10 mins followed by substrate addition measured for 30 mins by spectrophotometric analysis
Procedure, shortened: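 Commercial plasmin in 100 mM Tris-HCl, pH 7.5, 100 mM NaCl. Exposed 10 min at 37 °C to varied inhibitor concentrations before H-D-VLK-pNA (listed at 200 μM), then absorbance read over 30 min. Rates were vs a no-treatment control; IC50 is the concentration giving 50% inhibition.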

[4] = AUC (0 to infinity) in rat at 100 mg/kg, iv administered as 0.5 hrs infusion by HPLC-MS method; format: ADME, organism-based; set-up: dose 100 mg/kg, route intravenous, time infinity; conditions: in vivo
Klebsiella pneumoniae [5] = assay: Inhibition of Klebsiella pneumoniae KP1088 SHV-11 assessed as meropenem MIC at 4 ug/ml by broth microdilution method
Procedure, shortened: (§2)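 CLSI broth microdilution (M07-A9, 2012) against the clinical K. pneumoniae isolate. Carbapenem MICs were read alone and with 9f held at a fixed 4 μg/mL.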

[6] = target: Carbapenem-hydrolyzing beta-lactamase KPC (Klebsiella oxytoca) (UniProt Q848S6); assay: Inhibition of Klebsiella oxytoca KX1019 KPC-2 assessed as biapenem MIC at 4 ug/ml by broth microdilution method
[7] = target: Carbapenem-hydrolyzing beta-lactamase KPC (Klebsiella oxytoca) (UniProt Q848S6); assay: Inhibition of Klebsiella oxytoca KX1017 KPC-2 assessed as biapenem MIC at 4 ug/ml by broth microdilution method
Klebsiella pneumoniae [8] = assay: Inhibition of Klebsiella pneumoniae KP1005 CTX-M-14 assessed as cefepime MIC at 4 ug/ml by broth microdilution method
Escherichia coli = assay: Inhibition of Escherichia coli EC1011 TEM-26 assessed as cefepime MIC at 4 ug/ml by broth microdilution method
Procedure, shortened: (§3)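 CLSI broth microdilution (M07-A9) against clinical strains expressing serine β-lactamases.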

[9] = target: Beta lactamase TEM-1 (Klebsiella pneumoniae) (UniProt Q7B899); assay: Inhibition of Klebsiella pneumoniae KP1083 TEM-1 assessed as imipenem MIC at 4 ug/ml by broth microdilution method
[10] = target: Carbapenem-hydrolyzing beta-lactamase KPC (Klebsiella oxytoca) (UniProt Q848S6); assay: Inhibition of Klebsiella oxytoca KX1017 KPC-2 assessed as imipenem MIC at 4 ug/ml by broth microdilution method
[11] = Cmax in human at 1 g administered as 3 hrs of infusion; format: ADME, organism-based; set-up: dose 1 g; conditions: in vivo, iv
[12] = Inhibition of Escherichia coli recombinant P99 assessed as substrate nitrocefin degradation preincubated for 10 mins followed by substrate addition measured every 10 secs for 10 mins by spectrophotometric analysis
Procedure, shortened: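 β-Lactamases purified from overexpressing recombinant E. coli. Enzyme preincubated with inhibitor at varying concentrations for 10 min at room temperature in 50 mM Na phosphate pH 7.0, 0.1 mg/mL BSA. Then 50 μM nitrocefin (final) added and cleavage read at 490 nm every 10 s for 10 min. Ki derived by the Waley method.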

[13] = target: Carbapenem-hydrolyzing beta-lactamase KPC (Klebsiella pneumoniae) (UniProt Q9F663); assay: Inhibition of Klebsiella pneumoniae KP1083 KPC-3 assessed as imipenem MIC at 4 ug/ml by broth microdilution method
Klebsiella pneumoniae [14] = assay: Inhibition of Klebsiella pneumoniae KP1082 KPC-2 assessed as imipenem MIC at 4 ug/ml by broth microdilution method
[15] = target: Beta lactamase TEM-1 (Klebsiella pneumoniae) (UniProt Q7B899); assay: Inhibition of Klebsiella pneumoniae KP1084 TEM-1 assessed as ertapenem MIC at 4 ug/ml by broth microdilution method; procedure, shortened: as §1
Klebsiella pneumoniae [16] = assay: Inhibition of Klebsiella pneumoniae KP1087 KPC-2 assessed as biapenem MIC at 4 ug/ml by broth microdilution method
Klebsiella pneumoniae [17] = assay: Inhibition of Klebsiella pneumoniae KP1010 SHV-12 assessed as cefepime MIC at 4 ug/ml by broth microdilution method; procedure, shortened: as §3
Klebsiella oxytoca [18] = assay: Inhibition of Klebsiella oxytoca KX1017 OXA-2 assessed as meropenem MIC at 4 ug/ml by broth microdilution method
Klebsiella oxytoca [19] = assay: Inhibition of Klebsiella oxytoca KX1019 OXA-2 assessed as imipenem MIC at 4 ug/ml by broth microdilution method
Klebsiella pneumoniae [20] = assay: Inhibition of Klebsiella pneumoniae KP1004 SHV-11 assessed as biapenem MIC at 4 ug/ml by broth microdilution method; procedure, shortened: as §1
Klebsiella pneumoniae [21] = assay: Inhibition of Klebsiella pneumoniae KP1087 KPC-2 assessed as meropenem MIC at 4 ug/ml by broth microdilution method; procedure, shortened: as §1
[22] = target: Beta lactamase TEM-1 (Klebsiella pneumoniae) (UniProt Q7B899); assay: Inhibition of Klebsiella pneumoniae KP1083 TEM-1 assessed as biapenem MIC at 4 ug/ml by broth microdilution method; procedure, shortened: as §1
Klebsiella pneumoniae [23] = assay: Inhibition of Klebsiella pneumoniae KP1088 SHV-11 assessed as ertapenem MIC at 4 ug/ml by broth microdilution method; procedure, shortened: as §2
[24] = Inhibition of chymotrypsin (unknown origin) using Suc-AAPF-AMC as substrate preincubated for 10 mins followed by substrate addition measured for 30 mins by spectrophotometric analysis; set-up: species or system Homo sapiens
Procedure, shortened: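 Chymotrypsin, from a commercial source, in 20 mM Tris-HCl, pH 8, 150 mM NaCl, 2.5 mM CaCl2. Incubated 10 min at 37 °C with varied inhibitor concentrations. Suc-AAPF-AMC (listed at 10 μM) was added and the reaction read for 30 min. Rates were relative to untreated; IC50 is the concentration giving 50% inhibition.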

[25] = target: Urokinase-type plasminogen activator (Homo sapiens, UniProt P00749); assay: Inhibition of urokinase (unknown origin) using NGK-pNA as substrate preincubated for 10 mins followed by substrate addition measured for 30 mins by spectrophotometric analysis
Procedure, shortened: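 Urokinase, from a commercial source, in 50 mM Tris-HCl, pH 8.5, 38 mM NaCl. Mixed with inhibitor at various concentrations for 10 min at 37 °C, then NGK-pNA (listed at 100 μM) added and absorbance monitored for 30 min. Rates were relative to untreated; IC50 is the concentration giving 50% inhibition.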

Klebsiella pneumoniae [26] = assay: Inhibition of Klebsiella pneumoniae KP1082 KPC-2 assessed as meropenem MIC at 4 ug/ml by broth microdilution method; procedure, shortened: as §1
[27] = target: Beta-lactamase TEM (Enterobacter cloacae) (UniProt Q6W9J1); assay: Inhibition of Enterobacter cloacae ECL1058 TEM-1 assessed as biapenem MIC at 4 ug/ml by broth microdilution method
Klebsiella pneumoniae [28] = assay: Inhibition of Klebsiella pneumoniae KP1004 SHV-11 assessed as ertapenem MIC at 4 ug/ml by broth microdilution method; procedure, shortened: as §1

Beta lactamase TEM-1 (Klebsiella pneumoniae), sequence (Q7B899 as listed by the source): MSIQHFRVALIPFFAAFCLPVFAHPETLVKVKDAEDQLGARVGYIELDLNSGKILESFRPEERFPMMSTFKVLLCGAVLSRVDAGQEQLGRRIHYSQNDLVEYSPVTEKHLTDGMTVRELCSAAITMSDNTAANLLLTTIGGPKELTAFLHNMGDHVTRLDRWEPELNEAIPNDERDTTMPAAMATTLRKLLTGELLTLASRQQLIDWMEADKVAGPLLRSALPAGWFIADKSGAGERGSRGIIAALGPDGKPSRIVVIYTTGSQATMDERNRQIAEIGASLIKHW
Carbapenem-hydrolyzing beta-lactamase KPC (Klebsiella oxytoca), sequence (Q848S6 whole entry, the tested form may be a part): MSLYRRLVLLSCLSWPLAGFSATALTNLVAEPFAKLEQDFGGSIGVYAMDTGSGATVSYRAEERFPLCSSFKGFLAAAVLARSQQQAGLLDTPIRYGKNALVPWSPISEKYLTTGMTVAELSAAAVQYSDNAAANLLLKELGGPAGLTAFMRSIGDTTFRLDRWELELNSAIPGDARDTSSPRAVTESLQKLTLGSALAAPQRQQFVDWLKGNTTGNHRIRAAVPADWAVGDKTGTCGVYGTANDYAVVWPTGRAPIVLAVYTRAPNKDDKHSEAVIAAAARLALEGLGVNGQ
Beta-lactamase TEM (Enterobacter cloacae), sequence (Q6W9J1 as listed by the source): as the sequence (Q7B899 as listed by the source) above
Plasminogen, sequence (P00747 97-580 limits assumed): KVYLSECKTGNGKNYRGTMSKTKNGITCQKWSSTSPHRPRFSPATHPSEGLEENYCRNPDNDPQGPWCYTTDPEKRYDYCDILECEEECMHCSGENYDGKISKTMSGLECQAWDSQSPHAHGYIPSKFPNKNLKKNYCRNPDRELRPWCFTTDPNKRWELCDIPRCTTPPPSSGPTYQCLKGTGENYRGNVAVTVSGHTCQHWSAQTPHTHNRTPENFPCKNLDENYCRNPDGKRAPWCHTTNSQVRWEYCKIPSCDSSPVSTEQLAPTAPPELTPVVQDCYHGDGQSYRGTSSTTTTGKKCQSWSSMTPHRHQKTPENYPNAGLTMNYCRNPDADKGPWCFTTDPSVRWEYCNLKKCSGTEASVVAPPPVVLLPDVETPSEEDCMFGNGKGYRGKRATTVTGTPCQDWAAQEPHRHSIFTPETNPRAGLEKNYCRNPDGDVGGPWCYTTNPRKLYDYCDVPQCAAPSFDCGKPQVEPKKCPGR
Plasminogen, sequence (P00747 581-810 limits assumed): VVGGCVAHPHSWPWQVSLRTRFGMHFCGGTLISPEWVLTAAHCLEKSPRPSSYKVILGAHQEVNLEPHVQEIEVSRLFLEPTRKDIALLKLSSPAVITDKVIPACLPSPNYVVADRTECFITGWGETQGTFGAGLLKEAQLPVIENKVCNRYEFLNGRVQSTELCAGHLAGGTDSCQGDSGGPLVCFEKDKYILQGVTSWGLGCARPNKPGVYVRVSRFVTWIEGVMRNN
Carbapenem-hydrolyzing beta-lactamase KPC (Klebsiella pneumoniae), sequence (Q9F663 whole entry): as the sequence (Q848S6 whole entry, the tested form may be a part) above
Beta-lactamase (Enterobacter cloacae), sequence (P05364 21-381 limits assumed): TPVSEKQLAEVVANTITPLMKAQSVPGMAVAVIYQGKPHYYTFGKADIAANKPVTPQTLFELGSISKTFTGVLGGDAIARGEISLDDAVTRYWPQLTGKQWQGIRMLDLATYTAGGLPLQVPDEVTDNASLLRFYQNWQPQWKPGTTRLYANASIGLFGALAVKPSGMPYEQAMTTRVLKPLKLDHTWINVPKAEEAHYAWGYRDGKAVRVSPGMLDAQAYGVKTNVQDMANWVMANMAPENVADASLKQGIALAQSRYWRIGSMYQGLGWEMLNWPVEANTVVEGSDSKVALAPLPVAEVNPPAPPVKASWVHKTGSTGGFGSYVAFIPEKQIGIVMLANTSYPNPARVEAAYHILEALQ

O=C(O)C[C@@H]1CC[C@H](NC(=O)Cc2cccs2)B(O)O1 [VABORBACTAM]
MIC [1]: 2 µg/mL
MIC (Klebsiella oxytoca [2]): < 0.06 µg/mL
MIC (Klebsiella pneumoniae [3]): ≤ 0.06 µg/mL
IC50 (Plasminogen): > 1000 µM
AUC(0-inf) [4]: 64000 ng·h/mL
MIC (Klebsiella pneumoniae [5]): ≤ 0.06 µg/mL
MIC [6]: 0.25 µg/mL
MIC [7]: < 0.06 µg/mL
MIC (Klebsiella pneumoniae [8]): 4 µg/mL
MIC (Escherichia coli): 2 µg/mL
MIC [9]: 0.13 µg/mL
MIC [10]: 0.13 µg/mL
Cmax [11]: 22000 ng/mL
Ki [12]: 0.053 µM
MIC [13]: 0.13 µg/mL
MIC (Klebsiella pneumoniae [14]): 0.13 µg/mL
MIC [15]: 4 µg/mL
MIC (Klebsiella pneumoniae [16]): 0.25 µg/mL
MIC (Klebsiella pneumoniae [17]): 0.25 µg/mL
MIC (Klebsiella oxytoca [18]): < 0.06 µg/mL
MIC (Klebsiella oxytoca [19]): 0.13 µg/mL
MIC (Klebsiella pneumoniae [20]): ≤ 0.06 µg/mL
MIC (Klebsiella pneumoniae [21]): 1 µg/mL
MIC [22]: < 0.06 µg/mL
MIC (Klebsiella pneumoniae [23]): ≤ 0.06 µg/mL
IC50 [24]: > 1000 µM
IC50 [25]: > 1000 µM
MIC (Klebsiella pneumoniae [26]): ≤ 0.06 µg/mL
MIC [27]: < 0.06 µg/mL
MIC (Klebsiella pneumoniae [28]): ≤ 0.06 µg/mL
